# Test results published in ChEMBL document CHEMBL1649436, “Antiviral activity of MK-4965, a novel nonnucleoside reverse transcriptase inhibitor” (Antimicrob Agents Chemother, 2009).
# Experiments:
# [1] = system: Human immunodeficiency virus 1; test: Antiviral activity against HIV1 isolate R8 harboring reverse transcriptase K103N and Y181C mutant infected in human MT4 cells assessed as inhibition of viral replication after 72 hrs in presence of 50% human serum; assay type: functional; settings: Human immunodeficiency virus 1, isolate R8, MT4, 72 h
# Procedure, shortened: (§1)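 Multiple-cycle assay: MT-4 cells (2.5 × 10^5) infected with R8-based virus at low MOI, no inhibitor, 24 h at 37°C, 5% CO2; washed, reseeded at 5 × 10^4 cells in RPMI 1640 with 10% FBS or 50% type AB human serum; threefold serial dilutions from 833 nM to 0.32 nM; 72 h; p24 in medium by AlphaScreen; EC95 = lowest concentration giving ≥95% p24 reduction versus untreated.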
# [2] = Cytotoxicity against activated human macrophage after 24 to 72 hrs by alamar blue assay; assay type: cell-based
# Procedure, shortened: (§2)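 Cytotoxicity measured with Alamar blue after incubation at 37°C in 5% CO2 for 24, 48 or 72 h, in stationary and activated primary cells (CD4 cells, monocytes, PBMC, macrophages) and proliferating lines (MT4, SupT1, HL60).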
# [3] = system: Human immunodeficiency virus 1; test: Antiviral activity against HIV1 clade A harboring mutant reverse transcriptase relative to HIV1 CNDO with wild type reverse transcriptase; assay type: functional
# [4] = system: Human immunodeficiency virus 1; test: Antiviral activity against NRTI-, PI-resistant HIV1 harboring mutant reverse transcriptase relative to HIV1 CNDO with wild type reverse transcriptase; assay type: functional
# Procedure, shortened: (§3)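 Single-cycle PhenoScreen assay run by Monogram Biosciences, using viruses carrying RT sequences from clinical isolates, subtypes/CRFs or PI/NRTI-resistant clade B viruses; nine serial drug concentrations; activity expressed relative to drug-sensitive reference strain CNDO (protease and RT from NL4-3), with multidrug-resistant MDRC4 as assay-performance control.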
# [5] = system: Human immunodeficiency virus 1; test: Antiviral activity against HIV1 isolate R8 harboring wild type reverse transcriptase infected in human MT4 cells assessed as inhibition of viral replication after 72 hrs in presence of 50% human serum; assay type: functional; settings: Human immunodeficiency virus 1, isolate R8, MT4, 72 h; procedure, shortened: as §1
# [6] = system: Human immunodeficiency virus 1; test: Antiviral activity against HIV1 clade C harboring mutant reverse transcriptase relative to HIV1 CNDO with wild type reverse transcriptase; assay type: functional
# [7] = system: Human immunodeficiency virus 1; test: Antiviral activity against HIV1 CRF01_AE harboring mutant reverse transcriptase relative to HIV1 CNDO with wild type reverse transcriptase; assay type: functional; procedure, shortened: as §3
# PBMC [8] = test: Cytotoxicity against stationary-phase human PBMC after 24 to 72 hrs by alamar blue assay; assay type: cell-based; procedure, shortened: as §2
# [9] = system: Human immunodeficiency virus 1; test: Ratio of EC95 for HIV1 isolate R8 harboring reverse transcriptase K103N mutant in presence of 50% human serum to EC95 for HIV1 isolate R8 harboring reverse transcriptase K103N mutant in presence of 10% FBS; assay type: functional
# Procedure, shortened: (§4)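 Ratios of EC95 values from the MT-4 multiple-cycle assay: R8 variants infected 24 h at low MOI, then reseeded in RPMI 1640 with 10% FBS or 50% type AB human serum with threefold dilutions (833–0.32 nM) for 72 h; p24 by AlphaScreen; EC95 = lowest concentration cutting p24 ≥95% versus untreated controls.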
# [10] = system: Human immunodeficiency virus 1; test: Antiviral activity against HIV1 isolate R8 harboring reverse transcriptase K103N mutant infected in human MT4 cells assessed as inhibition of viral replication after 72 hrs in presence of 10% FBS; assay type: functional; settings: Human immunodeficiency virus 1, isolate R8, MT4, 72 h; procedure, shortened: as §1
# [11] = system: Human immunodeficiency virus 1; test: Antiviral activity against HIV1 isolate R8 harboring wild type reverse transcriptase infected in human MT4 cells assessed as inhibition of viral replication after 72 hrs in presence of 10% FBS; assay type: functional; settings: Human immunodeficiency virus 1, isolate R8, MT4, 72 h; procedure, shortened: as §1
# [12] = system: Human immunodeficiency virus 1; test: Antiviral activity against HIV1 CRF02_AG harboring mutant reverse transcriptase relative to HIV1 CNDO with wild type reverse transcriptase; assay type: functional; procedure, shortened: as §3
# [13] = system: Human immunodeficiency virus 1; test: Selectivity ratio of IC50 for HIV1 isolate R8 reverse transcriptase K103N mutant to IC50 for HIV1 isolate R8 reverse transcriptase
# [14] = system: Human immunodeficiency virus 1; test: Ratio of EC95 for HIV1 isolate R8 harboring reverse transcriptase Y181C mutant in presence of 50% human serum to EC95 for HIV1 isolate R8 harboring wild type reverse transcriptase in presence of 50% human serum; assay type: functional; procedure, shortened: as §4
# [15] = system: Human immunodeficiency virus 1; test: Ratio of EC95 for HIV1 isolate R8 harboring reverse transcriptase K103N mutant in presence of 50% human serum to EC95 for HIV1 isolate R8 harboring wild type reverse transcriptase in presence of 50% human serum; assay type: functional; procedure, shortened: as §4
# [16] = system: Human immunodeficiency virus 1; test: Antiviral activity against NRTI-resistant HIV1 harboring mutant reverse transcriptase relative to HIV1 CNDO with wild type reverse transcriptase; assay type: functional; procedure, shortened: as §3
# Plasma = test: Plasma protein binding in HIV1 infected patient; assay type: ADME, cell-free; settings: human
# [17] = system: Human immunodeficiency virus 1; test: Antiviral activity against HIV1 clade B harboring mutant reverse transcriptase relative to HIV1 CNDO with wild type reverse transcriptase; assay type: functional
# [18] = system: Human immunodeficiency virus 1; test: Ratio of EC95 for HIV1 isolate R8 harboring wild type reverse transcriptase in presence of 50% human serum to EC95 for HIV1 isolate R8 harboring wild type reverse transcriptase in presence of 10% FBS; assay type: functional; procedure, shortened: as §4
# [19] = Cytotoxicity against stationary-phase human monocyte after 24 to 72 hrs by alamar blue assay; assay type: cell-based; procedure, shortened: as §2
# [20] = system: Human immunodeficiency virus 1; test: Antiviral activity against HIV1 isolate R8 harboring reverse transcriptase K103N mutant infected in human MT4 cells assessed as inhibition of viral replication after 72 hrs in presence of 50% human serum; assay type: functional; settings: Human immunodeficiency virus 1, isolate R8, MT4, 72 h; procedure, shortened: as §1
# [21] = system: Human immunodeficiency virus 1; test: Antiviral activity against HIV1 isolate R8 harboring reverse transcriptase K103N and Y181C mutant infected in human MT4 cells assessed as inhibition of viral replication after 72 hrs in presence of 10% FBS; assay type: functional; settings: Human immunodeficiency virus 1, isolate R8, MT4, 72 h; procedure, shortened: as §1
# [22] = Cytotoxicity against stationary-phase human CD4+ T cells after 24 to 72 hrs by alamar blue assay; assay type: cell-based; settings: T-cell; procedure, shortened: as §2
# [23] = system: Human immunodeficiency virus 1; test: Ratio of EC95 for HIV1 isolate R8 harboring reverse transcriptase K103N and Y181C mutant in presence of 50% human serum to EC95 for HIV1 isolate R8 harboring wild type reverse transcriptase in presence of 50% human serum; assay type: functional; procedure, shortened: as §4
# [24] = system: Human immunodeficiency virus 1; test: Antiviral activity against HIV1 isolate R8 harboring reverse transcriptase L100I mutant relative to drug-sensitive HIV1 CNDO; assay type: functional; procedure, shortened: as §3
# [25] = system: Human immunodeficiency virus 1; test: Antiviral activity against HIV1 clade F1 harboring mutant reverse transcriptase relative to HIV1 CNDO with wild type reverse transcriptase; assay type: functional
# [26] = system: Human immunodeficiency virus 1; test: Antiviral activity against HIV1 clade G harboring mutant reverse transcriptase relative to HIV1 CNDO with wild type reverse transcriptase; assay type: functional
# [27] = system: Human immunodeficiency virus 1; test: Antiviral activity against HIV1 isolate R8 harboring reverse transcriptase Y181C mutant infected in human MT4 cells assessed as inhibition of viral replication after 72 hrs in presence of 50% human serum; assay type: functional; settings: Human immunodeficiency virus 1, isolate R8, MT4, 72 h; procedure, shortened: as §1
# [28] = system: Human immunodeficiency virus 1; test: Antiviral activity against HIV1 isolate R8 harboring reverse transcriptase V106A, G190A and F227L mutant relative to drug-sensitive HIV1 CNDO; assay type: functional; procedure, shortened: as §3
# [29] = system: Human immunodeficiency virus 1; test: Selectivity ratio of IC50 for HIV1 isolate R8 reverse transcriptase Y181C mutant to IC50 for HIV1 isolate R8 reverse transcriptase
# [30] = system: Human immunodeficiency virus 1; test: Antiviral activity against HIV1 CRF17_BF harboring mutant reverse transcriptase relative to HIV1 CNDO with wild type reverse transcriptase; assay type: functional; procedure, shortened: as §3
# [31] = system: Human immunodeficiency virus 1; test: Ratio of EC95 for HIV1 isolate R8 harboring reverse transcriptase K103N and Y181C mutant in presence of 50% human serum to EC95 for HIV1 isolate R8 harboring reverse transcriptase K103N and Y181C mutant in presence of 10% FBS; assay type: functional; procedure, shortened: as §4
# PBMC [32] = test: Cytotoxicity against activated human PBMC after 24 to 72 hrs by alamar blue assay; assay type: cell-based; procedure, shortened: as §2
# [33] = system: Human immunodeficiency virus 1; test: Antiviral activity against HIV1 isolate R8 harboring reverse transcriptase K103N and G190A mutant relative to drug-sensitive HIV1 CNDO; assay type: functional; procedure, shortened: as §3
# [34] = Cytotoxicity against human SupT1 cells after 24 to 72 hrs by alamar blue assay; assay type: cell-based; settings: SUP-T1; procedure, shortened: as §2
# [35] = system: Human immunodeficiency virus 1; test: Antiviral activity against HIV1 isolate R8 harboring reverse transcriptase Y181C mutant infected in human MT4 cells assessed as inhibition of viral replication after 72 hrs in presence of 10% FBS; assay type: functional; settings: Human immunodeficiency virus 1, isolate R8, MT4, 72 h; procedure, shortened: as §1
# [36] = system: Human immunodeficiency virus 1; test: Antiviral activity against PI-resistant HIV1 harboring mutant reverse transcriptase relative to HIV1 CNDO with wild type reverse transcriptase; assay type: functional; procedure, shortened: as §3
# [37] = Cytotoxicity against activated human CD4+ T cells after 24 to 72 hrs by alamar blue assay; assay type: cell-based; settings: T-cell; procedure, shortened: as §2
# [38] = system: Human immunodeficiency virus 1; test: Antiviral activity against HIV1 isolate R8 harboring reverse transcriptase Y188L mutant relative to drug-sensitive HIV1 CNDO; assay type: functional; procedure, shortened: as §3
# [39] = Cytotoxicity against stationary-phase human macrophage after 24 to 72 hrs by alamar blue assay; assay type: cell-based; procedure, shortened: as §2
# [40] = system: Human immunodeficiency virus 1; test: Ratio of EC95 for HIV1 isolate R8 harboring reverse transcriptase Y181C mutant in presence of 50% human serum to EC95 for HIV1 isolate R8 harboring reverse transcriptase Y181C mutant in presence of 10% FBS; assay type: functional; procedure, shortened: as §4
# [41] = system: Human immunodeficiency virus 1; test: Antiviral activity against HIV1 clade H harboring mutant reverse transcriptase relative to HIV1 CNDO with wild type reverse transcriptase; assay type: functional
# [42] = Cytotoxicity against activated human monocyte after 24 to 72 hrs by alamar blue assay; assay type: cell-based; procedure, shortened: as §2
# [43] = system: Human immunodeficiency virus 1; test: Antiviral activity against HIV1 clade D harboring mutant reverse transcriptase relative to HIV1 CNDO with wild type reverse transcriptase; assay type: functional
# MT4 = test: Cytotoxicity against human MT4 cells after 24 to 72 hrs by alamar blue assay; assay type: cell-based; procedure, shortened: as §2
# HL-60 = test: Cytotoxicity against human HL60 cells after 24 to 72 hrs by alamar blue assay; assay type: cell-based; procedure, shortened: as §2
smiles,measurement,setting,value
N#Cc1cc(Cl)cc(Oc2cc(OCc3n[nH]c4nc(N)ccc34)ccc2Cl)c1,EC95,[1],447 nM
same,EC50,[2],> 3000 nM
same,fold change (FC),[3],0.73
same,fold change (FC),[4],0.18
same,EC95,[5],29 nM
same,fold change (FC),[6],1.07
same,fold change (FC),[7],0.9
same,EC50,PBMC [8],> 3000 nM
same,fold change (FC),[9],4
same,EC95,[10],13 nM
same,EC95,[11],4.4 nM
same,fold change (FC),[12],0.92
same,fold change (FC),[13],2
same,fold change (FC),[14],6
same,fold change (FC),[15],2
same,fold change (FC),[16],0.3
same,Activity,Plasma,96.5%
same,fold change (FC),[17],1.25
same,fold change (FC),[18],4
same,EC50,[19],> 3000 nM
same,EC95,[20],58 nM
same,EC95,[21],128 nM
same,EC50,[22],> 3000 nM
same,fold change (FC),[23],15
same,fold change (FC),[24],0.9
same,fold change (FC),[25],0.72
same,fold change (FC),[26],0.58
same,EC95,[27],184 nM
same,fold change (FC),[28],> 100
same,fold change (FC),[29],2
same,fold change (FC),[30],1.15
same,fold change (FC),[31],4
same,EC50,PBMC [32],> 3000 nM
same,fold change (FC),[33],5
same,EC50,[34],> 3000 nM
same,EC95,[35],30 nM
same,fold change (FC),[36],0.84
same,EC50,[37],> 3000 nM
same,fold change (FC),[38],> 100
same,EC50,[39],> 3000 nM
same,fold change (FC),[40],4
same,fold change (FC),[41],0.22
same,EC50,[42],> 3000 nM
same,fold change (FC),[43],0.56
same,EC50,MT4,> 3000 nM
same,EC50,HL-60,> 3000 nM
